Source: ChEMBL document CHEMBL1821632 (2011)
Active and inactive are the calls of the source. No cut-off for these calls is given here.

Experiments:
Lipid bilayer [1] = test: Binding affinity to dipalmitoyl phosphatidyl choline lipid bilayer assessed as decrease in pre-transition temperature by DSC technique
Lipid bilayer [2] = test: Binding affinity to dipalmitoyl phosphatidyl choline lipid bilayer assessed as decrease in pre-transition temperature at compound to lipid molar ratio of 1:5 by DSC technique
Outline: (§1)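 DPPC bilayers carried additive at additive:lipid molar ratios of 0:100, 1:5, 1:2 or 1:1. Samples were degassed under vacuum and scanned by DSC from 20 to 60 °C at 10 °C/h. The pre-transition and main transition (Tm) temperatures were read from the thermograms and compared with the additive-free lipid.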

Lipid bilayer [3] = test: Binding affinity to dipalmitoyl phosphatidyl choline lipid bilayer assessed as decrease in pre-transition temperature at compound to lipid molar ratio of 1:1 by DSC technique
Outline: as §1

[4] = (§2) Antifertility activity against goat epididymis sperm cells assessed as loss of sperm motility at 1.25 mM by Sander-Cramer test; type: functional, Capra hircus
Outline: (§3)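 Sperm came from the cauda epididymis of goats. Tissue pieces were allowed to settle out, and the cells were washed, pelleted and resuspended in buffer. Cells were diluted in Dulbecco buffer (control) or in 1.25 mM drug solution. Motility was scored by the Sander-Cramer method, examining at least six microscope fields per slide at 1 h and 2 h of incubation.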

Lipid bilayer [5] = test: Binding affinity to dipalmitoyl phosphatidyl choline lipid bilayer assessed as decrease in main transition temperature by DSC technique
Lipid bilayer [6] = test: Binding affinity to dipalmitoyl phosphatidyl choline lipid bilayer assessed as decrease in main transition temperature at compound to lipid molar ratio of 1:1 by DSC technique
Outline: as §1

Lipid bilayer [7] = test: Binding affinity to dipalmitoyl phosphatidyl choline lipid bilayer assessed as decrease in main transition temperature at compound to lipid molar ratio of 1:5 by DSC technique
Outline: as §1

Sperm [8] = test: Antifertility activity against goat epididymis sperm cells assessed as inhibition of sperm motility at 1.25 mM after 1 hr by Sander-Cramer test; type: functional; details: Capra hircus
Outline: as §3

Sperm [9] = test: as §2; type: functional; details: Capra hircus
Outline: as §3

With `CCOC(=O)C1=C(C)NC(C)=C(C(=O)OCC)C1c1ccc(Cl)cc1` the Activity (Lipid bilayer [1]) was “Active”, the Activity (Lipid bilayer [2]) was “Active” and the Activity (Lipid bilayer [3]) was “Active”. For the same compound, the Activity [4] was 25%.

With `CCOC(=O)C1=C(C)NC(C)=C(C(=O)OCC)C1c1ccccc1` the Activity (Lipid bilayer [1]) was “Active”, the Activity (Lipid bilayer [2]) was “Active” and the Activity (Lipid bilayer [3]) was “Active”. It also gave an Activity [4] of 25%.

In the case of `CCOC(=O)C1=C(C)NC(C)=C(C(=O)OCC)C1c1ccc(O)cc1`, the Tm (Lipid bilayer [5]) was 4.25 °C, the Activity (Lipid bilayer [1]) was “Active” and the Tm (Lipid bilayer [6]) was 4.25 °C. For the same compound, the Tm (Lipid bilayer [7]) was 4.25 °C, the Activity (Lipid bilayer [2]) was “Active” and the Activity (Lipid bilayer [3]) was “Active”. For the same compound, the inhibition (Sperm [8]) was “Active”.

For `O=C(O)c1cc(/N=N/c2ccc(S(=O)(=O)Nc3ccccn3)cc2)ccc1O`, the Activity (Lipid bilayer [1]) was “Active”, the Activity (Lipid bilayer [2]) was “Active” and the Activity (Lipid bilayer [3]) was “Active”.

With `CCOC(=O)C1=C(C)NC(C)=C(C(=O)OCC)C1c1ccccc1O` the Activity (Lipid bilayer [1]) was “Active”, the Activity (Lipid bilayer [2]) was “Active” and the Activity (Lipid bilayer [3]) was “Active”. For the same compound, the inhibition (Sperm [9]) was “Active”.

For `COC(=O)C1=C(C)NC(C)=C(C(=O)OC)C1c1ccccc1[N+](=O)[O-]`, the Activity (Lipid bilayer [1]) was “Active”, the Activity (Lipid bilayer [2]) was “Active” and the Activity (Lipid bilayer [3]) was “Active”.
